Source: ChEMBL document CHEMBL1135657, “Novel dual inhibitors of AChE and MAO derived from hydroxy aminoindan and phenethylamine as potential treatment for Alzheimer's disease” (J Med Chem, 2002)

How the values were obtained:
[1] = target: T1, Acetylcholinesterase (Homo sapiens, UniProt P22303); assay: In vitro inhibitory concentration against purified Acetylcholinesterase of human erythrocytes; value ranges from 3.69-33.1
[2] = target: T2, Butyrylcholinesterase (Equus caballus, UniProt Q9N1N9); assay: In vitro inhibitory concentration against Butyrylcholinesterase of horse serum; value ranges from 0.45-1.08
T2 sequence (Q9N1N9 whole entry): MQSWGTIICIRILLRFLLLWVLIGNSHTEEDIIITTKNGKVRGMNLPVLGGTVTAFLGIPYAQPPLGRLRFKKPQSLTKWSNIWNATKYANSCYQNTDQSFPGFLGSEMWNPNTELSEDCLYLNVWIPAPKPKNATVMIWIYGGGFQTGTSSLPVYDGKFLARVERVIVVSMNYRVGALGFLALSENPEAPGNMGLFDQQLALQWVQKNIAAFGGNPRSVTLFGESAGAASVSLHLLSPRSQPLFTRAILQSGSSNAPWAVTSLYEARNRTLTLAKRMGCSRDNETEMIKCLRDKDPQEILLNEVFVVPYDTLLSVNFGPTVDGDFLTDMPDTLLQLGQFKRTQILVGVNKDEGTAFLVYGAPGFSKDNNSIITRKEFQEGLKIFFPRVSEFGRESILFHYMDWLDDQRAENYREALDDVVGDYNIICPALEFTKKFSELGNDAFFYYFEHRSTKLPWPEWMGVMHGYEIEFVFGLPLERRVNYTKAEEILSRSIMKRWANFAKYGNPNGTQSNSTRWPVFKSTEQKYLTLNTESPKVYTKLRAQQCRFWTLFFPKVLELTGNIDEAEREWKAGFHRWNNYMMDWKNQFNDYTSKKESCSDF
Method in brief: (§1)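 Ellman assay followed, with 200 µM butyrylthiocholine as substrate. Runs were in triplicate with four-point dose-response curves. IC50 and fiducial limits came from log concentration versus % inhibition.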

[3] = target: T3, Amine oxidase [flavin-containing] B (Rattus norvegicus, UniProt P19643); assay: In vitro inhibitory concentration against Monoamine oxidase B of rat brain homogenates; value ranges from 0.11-0.57; assay type: tissue-based
T3 sequence (P19643 whole entry): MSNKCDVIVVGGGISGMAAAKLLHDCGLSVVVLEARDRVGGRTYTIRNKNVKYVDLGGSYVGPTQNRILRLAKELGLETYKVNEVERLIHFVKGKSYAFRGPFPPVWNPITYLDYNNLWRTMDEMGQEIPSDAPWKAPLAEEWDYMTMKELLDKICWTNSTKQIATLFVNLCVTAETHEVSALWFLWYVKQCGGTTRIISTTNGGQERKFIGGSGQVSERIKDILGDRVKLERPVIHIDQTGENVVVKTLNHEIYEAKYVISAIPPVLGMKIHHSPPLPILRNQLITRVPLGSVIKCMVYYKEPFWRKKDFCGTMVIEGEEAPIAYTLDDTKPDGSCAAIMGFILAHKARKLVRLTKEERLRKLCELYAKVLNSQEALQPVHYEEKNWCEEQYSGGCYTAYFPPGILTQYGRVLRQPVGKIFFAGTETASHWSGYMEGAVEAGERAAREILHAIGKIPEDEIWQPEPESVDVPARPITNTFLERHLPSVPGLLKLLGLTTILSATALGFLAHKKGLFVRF
Method in brief: (§2)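 Rat brain homogenate (in 0.3 M sucrose) as enzyme source; compounds diluted 10⁻²M to 10⁻⁹M in 0.05 M phosphate buffer with 0.15 μM clorgyline; preincubated 60 min at 37 °C, then 10 μM ¹⁴C-phenylethylamine added for 20 min more; stopped with citric acid; metabolites extracted into toluene/ethyl acetate, scintillation counted; activity as % of control, tranylcypromine blank.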

[4] = target: T4, Amine oxidase [flavin-containing] A (Rattus norvegicus, UniProt P21396); assay: In vitro inhibitory concentration against Monoamine oxidase A of rat brain homogenates; value ranges from 0.8-3.7; assay type: tissue-based
T4 sequence (P21396 whole entry): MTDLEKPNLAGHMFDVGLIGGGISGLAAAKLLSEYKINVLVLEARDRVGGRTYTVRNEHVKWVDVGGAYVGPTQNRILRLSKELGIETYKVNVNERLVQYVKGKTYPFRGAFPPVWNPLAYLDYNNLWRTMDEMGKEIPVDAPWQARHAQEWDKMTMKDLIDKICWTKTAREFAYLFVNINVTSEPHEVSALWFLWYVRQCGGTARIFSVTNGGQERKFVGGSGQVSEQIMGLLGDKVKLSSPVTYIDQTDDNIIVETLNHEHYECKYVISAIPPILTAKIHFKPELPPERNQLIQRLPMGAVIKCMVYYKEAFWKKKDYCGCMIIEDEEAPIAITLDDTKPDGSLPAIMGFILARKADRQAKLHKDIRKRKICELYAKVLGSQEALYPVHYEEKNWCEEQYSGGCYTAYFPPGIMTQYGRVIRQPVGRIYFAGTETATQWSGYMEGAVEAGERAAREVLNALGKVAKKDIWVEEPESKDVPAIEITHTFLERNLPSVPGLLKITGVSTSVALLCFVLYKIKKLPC

[5] = target: T3, Amine oxidase [flavin-containing] B; assay: In vitro inhibitory concentration against Monoamine oxidase B of rat brain homogenates; value ranges from 9.5-17.2
[6] = target: T2, Butyrylcholinesterase; assay: In vitro inhibitory concentration against Butyrylcholinesterase of horse serum; value ranges from 0.90-0.95; method in brief: as §1
[7] = target: T4, Amine oxidase [flavin-containing] A; assay: In vitro inhibitory concentration against Monoamine oxidase A of rat brain homogenates; value ranges from 1.8-2.5; assay type: tissue-based
[8] = target: T1, Acetylcholinesterase; assay: In vitro inhibitory concentration against purified Acetylcholinesterase of human erythrocytes; value ranges from 12.6-74.0
[9] = target: T4, Amine oxidase [flavin-containing] A; assay: In vitro inhibitory concentration against Monoamine oxidase A of rat brain homogenates; value ranges from 4.7-16.8; assay type: tissue-based
[10] = target: T3, Amine oxidase [flavin-containing] B; assay: In vitro inhibitory concentration against Monoamine oxidase B of rat brain homogenates; value ranges from 2.8-8.3; assay type: tissue-based
[11] = target: T4, Amine oxidase [flavin-containing] A; assay: In vitro inhibitory concentration against Monoamine oxidase A of rat brain homogenates; value ranges from 150-320; assay type: tissue-based
[12] = target: T1, Acetylcholinesterase; assay: In vitro inhibitory concentration against purified Acetylcholinesterase of human erythrocytes; value ranges from 7.5-19.5
[13] = target: T3, Amine oxidase [flavin-containing] B; assay: In vitro inhibitory concentration against Monoamine oxidase B of rat brain homogenates; value ranges from 30-230; assay type: tissue-based
[14] = target: T4, Amine oxidase [flavin-containing] A; assay: In vitro inhibitory concentration against Monoamine oxidase A of rat brain homogenates; value ranges from 14-340; assay type: tissue-based
[15] = target: T3, Amine oxidase [flavin-containing] B; assay: In vitro inhibitory concentration against Monoamine oxidase B of rat brain homogenates; value ranges from 22-530; assay type: tissue-based
[16] = target: T2, Butyrylcholinesterase; assay: In vitro inhibitory concentration against Butyrylcholinesterase of horse serum; value ranges from 10.7-43.7; method in brief: as §1
[17] = target: T1, Acetylcholinesterase; assay: In vitro inhibitory concentration against purified Acetylcholinesterase of human erythrocytes; value ranges from 252-806
[18] = target: T1, Acetylcholinesterase; assay: In vitro inhibitory concentration against purified Acetylcholinesterase of human erythrocytes; value ranges from 13.6-27.3
[19] = target: T3, Amine oxidase [flavin-containing] B; assay: In vitro inhibitory concentration against Monoamine oxidase B of rat brain homogenates; value ranges from 0.08-0.38; assay type: tissue-based; method in brief: as §2
[20] = target: T4, Amine oxidase [flavin-containing] A; assay: In vitro inhibitory concentration against Monoamine oxidase A of rat brain homogenates; value ranges from 12.1-17.6; assay type: tissue-based
[21] = target: T2, Butyrylcholinesterase; assay: In vitro inhibitory concentration against Butyrylcholinesterase of horse serum; value ranges from 1.19-8.56; method in brief: as §1
[22] = target: T4, Amine oxidase [flavin-containing] A; assay: In vitro inhibitory concentration against Monoamine oxidase A of rat brain homogenates; value ranges from 5.6-11.1; assay type: tissue-based
[23] = target: T2, Butyrylcholinesterase; assay: In vitro inhibitory concentration against Butyrylcholinesterase of horse serum; value ranges from 0.038-0.064; method in brief: as §1
[24] = target: T1, Acetylcholinesterase; assay: In vitro inhibitory concentration against purified Acetylcholinesterase of human erythrocytes; value ranges from 0.025-0.027
[25] = target: T3, Amine oxidase [flavin-containing] B; assay: In vitro inhibitory concentration against Monoamine oxidase B of rat brain homogenates; assay type: tissue-based
[26] = target: T4, Amine oxidase [flavin-containing] A; assay: In vitro inhibitory concentration against Monoamine oxidase A of rat brain homogenates 47-101; assay type: tissue-based
[27] = target: T4, Amine oxidase [flavin-containing] A; assay: In vitro inhibitory concentration against Monoamine oxidase A of rat brain homogenates; value ranges from 370-520; assay type: tissue-based
[28] = target: T1, Acetylcholinesterase
[29] = target: T3, Amine oxidase [flavin-containing] B; assay: In vitro inhibitory concentration against Monoamine oxidase B of rat brain homogenates; value ranges from 80.-92
[30] = target: T4, Amine oxidase [flavin-containing] A; assay: In vitro inhibitory concentration against Monoamine oxidase A of rat brain homogenates; value ranges from 0.22-0.29; assay type: tissue-based
[31] = target: T1, Acetylcholinesterase; assay: In vitro inhibitory concentration against purified Acetylcholinesterase of human erythrocytes; value ranges from 0.79-0.93
[32] = target: T4, Amine oxidase [flavin-containing] A; assay: In vitro inhibitory concentration against Monoamine oxidase A of rat brain homogenates; value ranges from 0.1-0.9; assay type: tissue-based
[33] = target: T3, Amine oxidase [flavin-containing] B; assay: In vitro inhibitory concentration against Monoamine oxidase B of rat brain homogenates; value ranges from 1.5-5.2; assay type: tissue-based
[34] = target: T1, Acetylcholinesterase; assay: In vitro inhibitory concentration against purified Acetylcholinesterase of human erythrocytes; value ranges from 0.44-0.49

T1 sequence (P22303 whole entry): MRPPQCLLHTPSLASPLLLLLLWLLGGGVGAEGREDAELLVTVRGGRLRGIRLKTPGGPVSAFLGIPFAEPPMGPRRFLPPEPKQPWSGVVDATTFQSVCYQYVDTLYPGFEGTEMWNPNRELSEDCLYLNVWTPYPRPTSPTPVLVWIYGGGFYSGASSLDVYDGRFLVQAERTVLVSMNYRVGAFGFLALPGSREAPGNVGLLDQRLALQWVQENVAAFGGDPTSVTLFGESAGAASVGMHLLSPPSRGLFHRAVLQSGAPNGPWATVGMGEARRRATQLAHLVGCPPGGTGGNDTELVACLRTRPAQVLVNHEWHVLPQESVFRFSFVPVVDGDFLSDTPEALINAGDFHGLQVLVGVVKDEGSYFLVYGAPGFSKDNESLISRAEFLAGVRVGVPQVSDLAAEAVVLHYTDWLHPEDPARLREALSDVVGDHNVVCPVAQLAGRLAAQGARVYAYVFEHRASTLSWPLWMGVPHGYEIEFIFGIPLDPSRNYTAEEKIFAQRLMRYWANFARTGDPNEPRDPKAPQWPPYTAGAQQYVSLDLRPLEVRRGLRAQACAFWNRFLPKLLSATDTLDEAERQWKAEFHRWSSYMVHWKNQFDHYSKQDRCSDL

C#CCN(C)C(C)Cc1cccc(OC(=O)N(C)C2CCCCC2)c1 (centres undefined)
IC50 [1]: 8.67 µM
IC50 [2]: 0.67 µM
IC50 [3]: 0.24 µM
IC50 [4]: 1.7 µM

C#CCNC(C)Cc1cccc(OC(=O)N(C)CC)c1 (centres undefined)
IC50 [5]: 12.8 µM
IC50 [6]: 0.93 µM
IC50 [7]: 2.1 µM
IC50 [8]: 33.9 µM

C#CCN(C)C(C)Cc1cccc(O)c1 (centres undefined)
IC50 [9]: 8.9 µM
IC50 [10]: 4.8 µM

C#CCN[C@@H]1CCc2ccc(OC(=O)N(C)CCCC)cc21
IC50 [11]: 220 µM
IC50 [12]: 11.6 µM
IC50 [13]: 150 µM

C#CCNCCc1cccc(O)c1
IC50 [14]: 67 µM
IC50 [15]: 107 µM

C#CCN(C)C1CCc2cccc(OC(=O)N(C)CC)c21 (centres undefined)
IC50 [16]: 20 µM
IC50 [17]: 439 µM

C#CCNC(C)Cc1cccc(OC(=O)N(C)CCC)c1 (centres undefined)
IC50 [18]: 19.1 µM
IC50 [19]: 0.17 µM
IC50 [20]: 14.6 µM
IC50 [21]: 2.07 µM

CCN(C)C(=O)Oc1cccc2c1CCC2N (centres undefined)
IC50 [22]: 7.9 µM
IC50 [23]: 0.054 µM
IC50 [24]: 0.026 µM
IC50 [25]: > 1000 µM

C#CCNC1CCc2ccc(OC(=O)NCCC)cc21 (centres undefined)
IC50 [26]: 69 µM

C#CCN[C@H]1CCc2ccc(O)cc21
IC50 [27]: 440 µM

C#CCNC1CCc2c(OC(=O)N(C)C)cccc21 (centres undefined)
IC50 [28]: 0.053 µM
IC50 [29]: 86 µM
IC50 [30]: 0.26 µM

C#CCN(C)CCc1cccc(OC(=O)N(C)C)c1
IC50 [31]: 0.85 µM
IC50 [32]: 0.3 µM
IC50 [33]: 2.8 µM

CN(C)C(=O)Oc1cccc2c1C(N)CC2 (centres undefined)
IC50 [34]: 0.46 µM
